# The source made the active and inactive calls. No cut-off for these calls is given here.
# Tests used:
# SN12C [1] = assay: Cytotoxicity against human SN12C cells by SRB assay; assay type: functional
# Outline: (§1)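 NCI-60 panel screen; 5-dose testing giving GI50 per cell line, plus a single 10 µM one-dose test. Method details not given beyond the NCI screen.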
# HCC 2998 = assay: Cytotoxicity against human HCC2998 cells assessed as cell growth at 50 uM by SRB assay; assay type: functional; settings: read-out: Activity
# Outline: (§2)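 Measured in the NCI-60 human tumour cell line panel using five-dose testing. Growth was recorded at each dose for each cell line, and a GI50 was derived for each line.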
# T47D = assay: Cytotoxicity against human T47D cells assessed as cell growth at 0.5 uM by SRB assay; assay type: functional; settings: read-out: Activity
# SK-MEL-2 = assay: Cytotoxicity against human SK-MEL-2 cells assessed as cell growth at 50 uM by SRB assay; assay type: functional; settings: read-out: Activity
# SK-MEL-5 = assay: Cytotoxicity against human SK-MEL-5 cells assessed as cell growth at 0.005 uM by SRB assay; assay type: functional; settings: read-out: Activity
# CCRF-CEM = assay: Cytotoxicity against human CCRF-CEM cells assessed as cell growth at 0.005 uM by SRB assay; assay type: functional; settings: read-out: Activity
# MOLT-4 [2] = assay: Cytotoxicity against human MOLT4 cells by SRB assay; assay type: functional; outline: as §1
# HOP-62 = assay: Cytotoxicity against human HOP62 cells assessed as cell growth at 0.05 uM by SRB assay; assay type: functional; settings: read-out: Activity; outline: as §2
# NCI-H23 [3] = assay: Cytotoxicity against human NCI-H23 cells assessed as cell growth at 0.005 uM by SRB assay; assay type: functional; settings: read-out: Activity
# K562 = assay: Induction of DNA double strand breaks in human K562 cells assessed as increase in gamma-H2AX level at 25 uM after 4 hrs by chemiluminescence analysis; assay type: functional, cell-based
# Outline: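 K562 cells (3.4 × 10^5/mL) exposed 4 h at 37 °C to 25 µM drug or DMSO. Lysed in Tris pH 6.7/SDS buffer; 50 µg protein on 14% SDS-PAGE, PVDF blot. Rabbit anti-γH2AX (1:1000, overnight), GAPDH loading control, HRP secondary. Chemiluminescence imaged by CCD.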
# OVCAR-4 [4] = assay: Cytotoxicity against human OVCAR4 cells assessed as cell growth at 0.005 uM by SRB assay; assay type: functional; settings: read-out: Activity
# MDA-MB-468 [5] = assay: Cytotoxicity against human MDA-MB-468 cells assessed as cell growth at 5 uM by SRB assay; assay type: functional; settings: read-out: Activity
# NCI-H322M [6] = assay: Cytotoxicity against human NCI-H322M cells assessed as cell growth at 5 uM by SRB assay; assay type: functional; settings: read-out: Activity
# SK-OV-3 = assay: Cytotoxicity against human SKOV3 cells assessed as cell growth at 0.5 uM by SRB assay; assay type: functional; settings: read-out: Activity
# SW-620 = assay: Cytotoxicity against human SW620 cells assessed as cell growth at 0.05 uM by SRB assay; assay type: functional; settings: read-out: Activity
# SNB-75 = assay: Cytotoxicity against human SNB75 cells assessed as cell growth at 0.005 uM by SRB assay; assay type: functional; settings: read-out: Activity
# COLO 205 = assay: Cytotoxicity against human COLO205 cells assessed as cell growth at 0.005 uM by SRB assay; assay type: functional; settings: read-out: Activity
# NCI-H322M [7] = assay: Cytotoxicity against human NCI-H322M cells assessed as cell growth at 50 uM by SRB assay; assay type: functional; settings: read-out: Activity
# HL-60(TB) [8] = assay: Cytotoxicity against human HL-60(TB) cells assessed as cell growth at 0.05 uM by SRB assay; assay type: functional; settings: read-out: Activity; outline: as §2
# MCF7 = assay: Cytotoxicity against human MCF7 cells assessed as cell growth at 0.5 uM by SRB assay; assay type: functional; settings: read-out: Activity
# HL-60(TB) [9] = assay: Cytotoxicity against human HL-60(TB) cells assessed as cell growth at 0.005 uM by SRB assay; assay type: functional; settings: read-out: Activity; outline: as §2
# M14 = assay: Cytotoxicity against human M14 cells assessed as cell growth at 0.5 uM by SRB assay; assay type: functional; settings: read-out: Activity
# MDA-MB-435 = assay: Cytotoxicity against human MDA-MB-435 cells assessed as cell growth at 0.5 uM by SRB assay; assay type: functional; settings: read-out: Activity
# A549 [10] = assay: Cytotoxicity against human A549/ATCC cells assessed as cell growth at 0.5 uM by SRB assay; assay type: functional; settings: read-out: Activity
# A549 [11] = assay: Cytotoxicity against human A549/ATCC cells assessed as cell growth at 50 uM by SRB assay; assay type: functional; settings: read-out: Activity
# MDA-MB-468 [12] = assay: Cytotoxicity against human MDA-MB-468 cells assessed as cell growth at 0.05 uM by SRB assay; assay type: functional; settings: read-out: Activity
# HCT-116 [13] = assay: Cytotoxicity against human HCT116 cells assessed as cell growth at 0.05 uM by SRB assay; assay type: functional; settings: read-out: Activity; outline: as §2
# OVCAR-8 = assay: Cytotoxicity against human OVCAR8 cells assessed as cell growth at 0.5 uM by SRB assay; assay type: functional; settings: read-out: Activity
# HCT-116 [14] = assay: Cytotoxicity against human HCT116 cells assessed as cell growth at 0.005 uM by SRB assay; assay type: functional; settings: read-out: Activity; outline: as §2
# NCI-H522 = assay: Cytotoxicity against human NCI-H522 cells assessed as cell growth at 0.005 uM by SRB assay; assay type: functional; settings: read-out: Activity
# DU-145 [15] = assay: Cytotoxicity against human DU145 cells assessed as cell growth at 0.005 uM by SRB assay; assay type: functional; settings: read-out: Activity
# SN12C [16] = assay: Cytotoxicity against human SN12C cells assessed as cell growth at 0.5 uM by SRB assay; assay type: functional; settings: read-out: Activity
# OVCAR-5 = assay: Cytotoxicity against human OVCAR5 cells assessed as cell growth at 5 uM by SRB assay; assay type: functional; settings: read-out: Activity
# NCI-H23 [17] = assay: Cytotoxicity against human NCI-H23 cells assessed as cell growth at 0.05 uM by SRB assay; assay type: functional; settings: read-out: Activity
# ACHN = assay: Cytotoxicity against human ACHN cells assessed as cell growth at 5 uM by SRB assay; assay type: functional; settings: read-out: Activity
# OVCAR-4 [18] = assay: Cytotoxicity against human OVCAR4 cells by SRB assay; assay type: functional; outline: as §1
# PC-3 = assay: Cytotoxicity against human PC3 cells assessed as cell growth at 50 uM by SRB assay; assay type: functional; settings: read-out: Activity
# NCI-H322M [19] = assay: Cytotoxicity against human NCI-H322M cells assessed as cell growth at 0.5 uM by SRB assay; assay type: functional; settings: read-out: Activity
# MOLT-4 [20] = assay: Cytotoxicity against human MOLT4 cells assessed as cell growth at 5 uM by SRB assay; assay type: functional; settings: read-out: Activity
# DU-145 [21] = assay: Cytotoxicity against human DU145 cells assessed as cell growth at 0.5 uM by SRB assay; assay type: functional; settings: read-out: Activity; outline: as §2
# 786-0 = assay: Cytotoxicity against human 786-0 cells by SRB assay; assay type: functional
# SK-MEL-28 = assay: Cytotoxicity against human SK-MEL-28 cells assessed as cell growth at 50 uM by SRB assay; assay type: functional; settings: read-out: Activity
# [22] = read-out: LC50 (the source's name)
# [23] = read-out: pLC50 (the source's name) (converted)
smiles,measurement,setting,value
COc1cc([C@@H]2c3cc4c(cc3[C@@H](NC(=O)CN3CCN(CCCCCCCCCCN5CCN(CC(=O)N[C@@H]6c7cc8c(cc7[C@@H](c7cc(OC)c(O)c(OC)c7)[C@H]7C(=O)OC[C@@H]76)OCO8)CC5)CC3)[C@H]3COC(=O)[C@H]23)OCO4)cc(OC)c1O,GI50,SN12C [1]; read-out: GI50,185 nM
same,CC50,SN12C [1]; [22],> 50000 nM
same,TGI,SN12C [1]; read-out: TGI,5820 nM
same,GI50,SN12C [1]; read-out: pGI50 (converted),186 nM
same,CC50,SN12C [1]; [23],> 50100 nM
same,TGI,SN12C [1]; read-out: pTGI (converted),5890 nM
same,growth at 50 µM,HCC 2998,-100%
same,growth at 0.5 µM,T47D,49%
same,growth at 50 µM,SK-MEL-2,-59%
same,growth at 0.005 µM,SK-MEL-5,102%
same,growth at 0.005 µM,CCRF-CEM,97%
same,GI50,MOLT-4 [2]; read-out: GI50,185 nM
same,CC50,MOLT-4 [2]; [22],6020 nM
same,TGI,MOLT-4 [2]; read-out: TGI,1400 nM
same,GI50,MOLT-4 [2]; read-out: pGI50 (converted),186 nM
same,CC50,MOLT-4 [2]; [23],6030 nM
same,TGI,MOLT-4 [2]; read-out: pTGI (converted),1410 nM
same,growth at 0.05 µM,HOP-62,48%
same,growth at 0.005 µM,NCI-H23 [3],95%
same,Activity,K562,Active
same,growth at 0.005 µM,OVCAR-4 [4],98%
same,growth at 5 µM,MDA-MB-468 [5],-29%
same,growth at 5 µM,NCI-H322M [6],-42%
same,growth at 0.5 µM,SK-OV-3,52%
same,growth at 0.05 µM,SW-620,75%
same,growth at 0.005 µM,SNB-75,95%
same,growth at 0.005 µM,COLO 205,90%
same,growth at 50 µM,NCI-H322M [7],-23%
same,growth at 0.05 µM,HL-60(TB) [8],69%
same,growth at 0.5 µM,MCF7,30%
same,growth at 0.005 µM,HL-60(TB) [9],96%
same,growth at 0.5 µM,M14,65%
same,growth at 0.5 µM,MDA-MB-435,39%
same,growth at 0.5 µM,A549 [10],9%
same,growth at 50 µM,A549 [11],-41%
same,growth at 0.05 µM,MDA-MB-468 [12],99%
same,growth at 0.05 µM,HCT-116 [13],77%
same,growth at 0.5 µM,OVCAR-8,51%
same,growth at 0.005 µM,HCT-116 [14],99%
same,growth at 0.005 µM,NCI-H522,97%
same,growth at 0.005 µM,DU-145 [15],99%
same,growth at 0.5 µM,SN12C [16],27%
same,growth at 5 µM,OVCAR-5,5%
same,growth at 0.05 µM,NCI-H23 [17],81%
same,growth at 5 µM,ACHN,-77%
same,GI50,OVCAR-4 [18]; read-out: GI50,911 nM
same,CC50,OVCAR-4 [18]; [22],14100 nM
same,TGI,OVCAR-4 [18]; read-out: TGI,2730 nM
same,GI50,OVCAR-4 [18]; read-out: pGI50 (converted),912 nM
same,CC50,OVCAR-4 [18]; [23],14100 nM
same,TGI,OVCAR-4 [18]; read-out: pTGI (converted),2750 nM
same,growth at 50 µM,PC-3,-51%
same,growth at 0.5 µM,NCI-H322M [19],45%
same,growth at 5 µM,MOLT-4 [20],-46%
same,growth at 0.5 µM,DU-145 [21],22%
same,GI50,786-0; read-out: GI50,209 nM
same,CC50,786-0; [22],18700 nM
same,TGI,786-0; read-out: TGI,2340 nM
same,GI50,786-0; read-out: pGI50 (converted),209 nM
same,CC50,786-0; [23],18600 nM
same,TGI,786-0; read-out: pTGI (converted),2340 nM
same,growth at 50 µM,SK-MEL-28,-83%

# — ChEMBL document CHEMBL3588757, “Structure-based design, synthesis and biological testing of piperazine-linked bis-epipodophyllotoxin etoposide analogs” (Bioorg Med Chem, 2015)
